In ChEMBL document CHEMBL1153430 (J Med Chem, 2009):
pEC50: −log10 of the molar value.

How the values were obtained:
[1] = Negative inotropic activity in guinea pig left atrium assessed as decrease in atrial tension at 100 uM relative to control; type: functional, Cavia porcellus, Cardiac atrium; parameters: scale not given: the % may be the effect or the level left
In short: (§1)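 Guinea pig isolated atria, compound given at increasing doses. Left atrium driven at 1 Hz: percent decrease in developed tension (inotropy, EC50). Spontaneously beating right atrium: percent decrease in rate (chronotropy, EC30). Probit analysis (Litchfield-Wilcoxon), n = 6-7. Potencies not calculated when maximal effect <50%.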

[2] = Negative inotropic activity in guinea pig left atrium assessed as decrease in atrial tension; type: functional, tissue-based; settings: Cavia porcellus, Cardiac atrium
[3] = Negative chronotropic activity in guinea pig spontaneously beating right atrium assessed as decrease in atrial rate at 100 uM relative to control; type: functional, Cavia porcellus, Cardiac atrium; parameters: scale not given: the % may be the effect or the level left; in short: as §1
Aorta [4] = experiment: Vasorelaxant activity in potassium-depolarized guinea pig thoracic aorta assessed as inhibition of calcium-induced contraction at 100 uM; type: functional, Cavia porcellus; parameters: scale not given: the % may be the effect or the level left
[5] = molecular target: T1, Voltage-gated L-type calcium channel (Rattus norvegicus, UniProt P22002+Q02485+P27732); experiment: Displacement of [3H]diltiazem from L-type calcium channel in Sprague-Dawley rat cardiac myocytes by liquid scintillation counting; type: cell-based; settings: for Activity: rat
[6] = Negative chronotropic activity in guinea pig spontaneously beating right atrium assessed as decrease in atrial rate at 50 uM relative to control; type: functional, Cavia porcellus, Cardiac atrium; parameters: scale not given: the % may be the effect or the level left; in short: as §1
Aorta [7] = experiment: Vasorelaxant activity in potassium-depolarized guinea pig thoracic aorta assessed as inhibition of calcium-induced contraction at 50 uM; type: functional, Cavia porcellus; parameters: scale not given: the % may be the effect or the level left
[8] = Negative inotropic activity in guinea pig left atrium assessed as decrease in atrial tension at 5 uM relative to control; type: functional, Cavia porcellus, Cardiac atrium; parameters: scale not given: the % may be the effect or the level left; in short: as §1
[9] = Negative chronotropic activity in guinea pig spontaneously beating right atrium assessed as decrease in atrial rate at 10 uM relative to control; type: functional, Cavia porcellus, Cardiac atrium; parameters: scale not given: the % may be the effect or the level left; in short: as §1
Aorta [10] = experiment: Vasorelaxant activity in potassium-depolarized guinea pig thoracic aorta assessed as inhibition of calcium-induced contraction; type: functional, Cavia porcellus; parameters: scale not given: the % may be the effect or the level left
[11] = Negative inotropic activity in guinea pig left atrium assessed as decrease in atrial tension at 10 uM relative to control; type: functional, Cavia porcellus, Cardiac atrium; parameters: scale not given: the % may be the effect or the level left; in short: as §1
[12] = Negative chronotropic activity in guinea pig spontaneously beating right atrium assessed as decrease in atrial rate at 5 uM relative to control; type: functional, Cavia porcellus, Cardiac atrium; parameters: scale not given: the % may be the effect or the level left
[13] = Negative inotropic activity in guinea pig left atrium assessed as decrease in atrial tension at 50 uM relative to control; type: functional, Cavia porcellus, Cardiac atrium; parameters: scale not given: the % may be the effect or the level left
[14] = molecular target: T1, Voltage-gated L-type calcium channel; experiment: Stimulation of [3H]diltiazem binding to L-type calcium channel in Sprague-Dawley rat cardiac myocytes at 1 uM by liquid scintillation counting; type: cell-based
[15] = Negative chronotropic activity in guinea pig spontaneously beating right atrium assessed as decrease in atrial rate at 1 uM relative to control; type: functional, Cavia porcellus, Cardiac atrium; parameters: scale not given: the % may be the effect or the level left
[16] = Negative inotropic activity in guinea pig left atrium assessed as decrease in atrial tension at 1 uM relative to control; type: functional, Cavia porcellus, Cardiac atrium; parameters: scale not given: the % may be the effect or the level left
Heart [17] = experiment: Effect on cardiac activity in guinea pig spontaneously beating heart assessed as change in coronary perfusion pressure at 1 uM relative to control; type: functional, Cavia porcellus
In short: (§2)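 Isolated perfused, spontaneously beating guinea pig heart. Readouts: +(dP/dt)max (maximal rate of rise of left ventricular pressure), heart rate from ECG, coronary perfusion pressure, PR interval. Given as percent change from basal at the highest concentration tested (1 µM), mean ± SEM. pEC50 taken from log concentration-response curves, n = 4-6.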

Heart [18] = experiment: Effect on cardiac activity in guinea pig spontaneously beating heart assessed as change in atrioventricular conduction time at 1 uM relative to control; type: functional, Cavia porcellus; in short: as §2
Heart [19] = experiment: Effect on cardiac activity in guinea pig spontaneously beating heart assessed as change in heart rate at 1 uM relative to control; type: functional, Cavia porcellus; in short: as §2
Heart [20] = experiment: Effect on cardiac activity in guinea pig spontaneously beating heart assessed as change in left ventricular pressure at 1 uM relative to control; type: functional, Cavia porcellus; in short: as §2
[21] = molecular target: T1, Voltage-gated L-type calcium channel; experiment: Inhibition of L-type calcium channel in Wistar rat tail artery smooth muscle cells assessed as blockade of barium[…] current by whole cell patch-clamp assay; settings: for Activity: rat
In short: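 Single smooth muscle cells isolated from rat tail main artery. Peak barium current through L-type channels [I_Ba(L)] recorded under cumulative concentrations, reported as percent inhibition.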

[22] = Ratio of IC50 for L-type calcium channel in Wistar rat tail artery smooth muscle cells to EC50 for negative inotropic activity in guinea pig left atrium; parameters: species or system Cardiac atrium
[23] = molecular target: T1, Voltage-gated L-type calcium channel; experiment: Inhibition of L-type calcium channel in Wistar rat tail artery smooth muscle cells assessed as blockade of barium[…] current at 10 uM by whole cell patch-clamp assay
In short: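 Single smooth muscle cells isolated from rat tail main artery. Peak barium current through L-type channels [I_Ba(L)] recorded under cumulative concentrations, reported as percent inhibition. IC50 from log concentration-response curves, mean ± SEM, n = 4.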

Heart [24] = experiment: Effect on cardiac activity in guinea pig spontaneously beating heart assessed as change in left ventricular pressure; settings: Cavia porcellus, read-out: pEC50 (converted)
Heart [25] = experiment: Effect on cardiac activity in guinea pig spontaneously beating heart assessed as change in coronary perfusion pressure; settings: Cavia porcellus, read-out: pEC50 (converted)
[26] = Negative chronotropic activity in guinea pig spontaneously beating right atrium assessed as decrease in atrial rate; type: functional; settings: Cavia porcellus, Cardiac atrium; in short: as §1

| pEC50 [2] | SMILES | Activity [1] [%] | Activity [3] [%] | Activity (Aorta [4]) [%] | Activity [6] [%] | Activity (Aorta [7]) [%] | Activity [13] [%] | further results |
| --- | --- | --- | --- | --- | --- | --- | --- | --- |
| 5.77 | C/C(=C/SS/C=C(/C)n1c(C(=O)c2ccc(Br)cc2)noc1=O)n1c(C(=O)c2ccc(Br)cc2)noc1=O | 73 | 9 | 5 | – | – | – | Ki [5]: 200 nM |
| 6.57 | CCOC1(c2ccc(Cl)cc2)SC=C(C)n2c1noc2=O (stereo not drawn) | – | – | – | 16 | 28 | – | Activity [8]: 53% |
| 6.14 | C/C(=C/Sc1sc([N+](=O)[O-])cc1[N+](=O)[O-])n1c(C(=O)c2ccc(Br)cc2)noc1=O | – | – | – | – | 32 | – | Activity [9]: 27%; Activity [8]: 85% |
| 5.91 | CCCS/C=C(/C)n1c(C(=O)c2ccc(Br)cc2)noc1=O | 80 | 10 | 26 | – | – | – | – |
| 6.10 | CC1=CSC(O)(c2ccc(Cl)cc2)c2noc(=O)n21 (stereo not drawn) | – | – | – | 18 | 26 | – | Activity (Aorta [10]): <30%; Activity [11]: 80% |
| 5.89 | C=CCS/C=C(/C)n1c(C(=O)c2ccc(Br)cc2)noc1=O | 89 | – | 21 | 18 | – | – | – |
| 5.87 | C=CCS/C=C(/C)n1c(C(=O)c2ccc(Cl)cc2)noc1=O | 70 | – | 23 | – | – | – | Activity [12]: 6% |
| 5.99 | CCCCCCCCCS/C=C(/C)n1c(C(=O)c2ccc(Br)cc2)noc1=O | 84 | 3 | 12 | – | – | – | – |
| 6.04 | C/C(=C/SCC(C)C)n1c(C(=O)c2ccc(Br)cc2)noc1=O | 88 | 16 | 24 | – | – | – | – |
| 5.66 | CCCS/C=C(/C)n1c(C(=O)c2ccc(Cl)cc2)noc1=O | 84 | – | 15 | 17 | – | – | – |
| 6.55 | C/C(=C/S(C)(=O)=O)n1c(C(=O)c2ccc(Br)cc2)noc1=O | – | – | – | – | 6 | 73 | Activity [14]: 25%; Activity [12]: 7% |
| 5.81 | C/C(=C/SCc1ccccc1)n1c(C(=O)c2ccc(Cl)cc2)noc1=O | 78 | 5 | 33 | – | – | – | – |
| – | C/C(=C/[S][Ag])n1c(C(=O)c2ccc(Br)cc2)coc1=O | – | – | 26 | – | – | – | Activity [15]: 18%; Activity (Aorta [10]): <30%; Activity [16]: 32%; Activity (Heart [17]): -3%; Activity (Heart [18]): 30%; Activity (Heart [19]): -4%; Activity (Heart [20]): 0% |
| 6.68 | C/C(=C/[S+](C)[O-])n1c(C(=O)c2ccc(Cl)cc2)noc1=O (stereo not drawn) | – | 4 | 7 | – | – | 71 | – |
| 6.49 | COc1ccc(C2(O)SC=C(C)n3c2noc3=O)cc1 (stereo not drawn) | – | – | – | 18 | 12 | 97 | – |
| 7.40 | CCOC1(c2ccc(Br)cc2)SC=C(C)n2c1noc2=O (stereo not drawn) | – | – | – | – | 19 | 77 | Activity [9]: 5%; Activity (Heart [17]): -9%; Activity (Heart [18]): 32%; Activity (Heart [19]): -14%; Activity (Heart [20]): -3% |

| pEC50 [2] | SMILES | Activity [1] [%] | Activity [3] [%] | Activity (Aorta [4]) [%] | Activity [6] [%] | Activity (Aorta [7]) [%] | Activity [13] [%] | further results |
| --- | --- | --- | --- | --- | --- | --- | --- | --- |
| 6.39 | CS/C=C(/C)n1c(C(=O)c2ccc(Br)cc2)noc1=O | – | – | 10 | – | – | 95 | Activity [9]: 2%; Activity [16]: <50%; IC50 [21]: 25210 nM; Activity [21]: Dose-dependent effect; Ratio IC50 [22]: 60; Activity [23]: Not Active; Ki [5]: 490 nM; Activity [5]: Dose-dependent effect |
| 6.64 | CC1=CSC(O)(c2ccccc2)c2noc(=O)n21 (stereo not drawn) | – | – | – | 14 | 4 | – | Activity [11]: 95% |
| 5.68 | CCS/C=C(/C)n1c(C(=O)c2ccc(Cl)cc2)noc1=O | – | – | 27 | 30 | – | 75 | – |
| 5.85 | C/C(=C/Sc1sc([N+](=O)[O-])cc1[N+](=O)[O-])n1c(C(=O)c2ccc(Cl)cc2)noc1=O | – | – | – | 15 | 35 | 67 | – |
| 6.17 | CCCCCCCCCS/C=C(/C)n1c(C(=O)c2ccc(Cl)cc2)noc1=O | – | 2 | 5 | – | – | – | Activity [11]: 84% |
| 5.88 | CCS/C=C(/C)n1c(C(=O)c2ccc(Br)cc2)noc1=O | 89 | 18 | 43 | – | – | – | – |
| 6.32 | C/C(=C/[S+](C)[O-])n1c(C(=O)c2ccc(Br)cc2)noc1=O (stereo not drawn) | 89 | 33 | 2 | – | – | – | Ki [5]: 23680 nM |
| – | C/C(=C/[S][Ag])n1c(C(=O)c2ccc(Cl)cc2)noc1=O | – | 7 | – | – | 4 | – | Activity (Aorta [10]): <30%; Activity [16]: 49% |
| 6.49 | CC1=CSC(O)(c2ccc(Br)cc2)c2noc(=O)n21 (stereo not drawn) | – | – | – | 18 | 12 | 97 | Activity (Aorta [10]): <30%; IC50 [21]: 33360 nM; Activity [21]: Dose-dependent effect; Ratio IC50 [22]: 100; Activity [23]: Not Active; Ki [5]: 290 nM; Activity [5]: Dose-dependent effect |
| 5.95 | C/C(=C/S(C)(=O)=O)n1c(C(=O)c2ccc(Cl)cc2)noc1=O | 72 | 7 | 13 | – | – | – | – |
| 5.36 | C/C(=C/SS/C=C(/C)n1c(C(=O)c2ccc(Cl)cc2)noc1=O)n1c(C(=O)c2ccc(Cl)cc2)noc1=O | 72 | 4 | 6 | – | – | – | – |
| 5.89 | C/C(=C/SCc1ccccc1)n1c(C(=O)c2ccc(Br)cc2)noc1=O | – | – | – | – | 6 | 80 | Activity [9]: 31% |
| 5.68 | C/C(=C/SCC(C)C)n1c(C(=O)c2ccc(Cl)cc2)noc1=O | 84 | 5 | 6 | – | – | – | – |
| 5.84 | CS/C=C(/C)n1c(C(=O)c2ccc(Cl)cc2)noc1=O | – | – | – | 10 | 8 | 71 | – |
| 6.10 | COc1ccc([C@@H]2Sc3ccccc3N(CCN(C)C)C(=O)[C@@H]2OC(C)=O)cc1 [DILTIAZEM] | – | – | 88 | – | – | – | Activity [15]: 94%; EC50 (Heart [24]): 9.33 nM; Activity [11]: 78%; EC50 (Heart [25]): 21.9 nM; Activity (Heart [17]): -51%; Activity (Heart [18]): 34%; Activity (Heart [19]): -25%; Activity (Heart [20]): -59%; EC30 [26]: 70 nM; Activity [5]: Dose-dependent effect |
